Assay results: ChEMBL document CHEMBL3612027, “Substrate-guided optimization of the syringolins yields potent proteasome inhibitors with activity against leukemia cell lines” (Bioorg Med Chem, 2015)

Assays:
Type in all cases: functional
NCI-H460 = assay: Cytotoxicity against human NCI-H460 cells assessed as cell growth at 10 uM after 48 hrs relative to control; settings: NCI-H460, 48 h, read-out: Activity
Procedure, shortened: (§1)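 Run at the National Cancer Institute as a single-dose screen across its 60-cell-line cancer panel. Compound was tested at 10 micromolar, and growth was expressed as a percentage of negative-control cultures.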

CAKI-1 = assay: Cytotoxicity against human Caki1 cells assessed as cell growth at 10 uM after 48 hrs relative to control; settings: CAKI-1, 48 h, read-out: Activity; procedure, shortened: as §1
NCI/ADR-RES = assay: Cytotoxicity against human NCI/ADR-RES cells assessed as cell growth at 10 uM after 48 hrs relative to control; settings: read-out: Activity; procedure, shortened: as §1
[1] = Cytotoxicity against human Hs578T cells assessed as cell growth at 10 uM after 48 hrs relative to control; settings: Hs-578T, read-out: Activity; procedure, shortened: as §1
OVCAR-5 = assay: Cytotoxicity against human OVCAR5 cells assessed as cell growth at 10 uM after 48 hrs relative to control; settings: OVCAR-5, 48 h, read-out: Activity; procedure, shortened: as §1
MDA-MB-231 = assay: Cytotoxicity against human MDA-MB-231 cells assessed as cell growth at 10 uM after 48 hrs relative to control; settings: MDA-MB-231, 48 h, read-out: Activity; procedure, shortened: as §1
CCRF-CEM = assay: Cytotoxicity against human CCRF-CEM cells assessed as cell growth at 10 uM after 48 hrs relative to control; settings: read-out: Activity; procedure, shortened: as §1
HT-29 = assay: Cytotoxicity against human HT-29 cells assessed as cell growth at 10 uM after 48 hrs relative to control; settings: HT-29, 48 h, read-out: Activity; procedure, shortened: as §1
SN12C = assay: Cytotoxicity against human SN12C cells assessed as cell growth at 10 uM after 48 hrs relative to control; settings: read-out: Activity
Procedure, shortened: (§2)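 Submitted to the National Cancer Institute for a single-dose screen at 10 micromolar against 60 cancer cell lines. Growth is expressed relative to negative-control cultures.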

DU-145 = assay: Cytotoxicity against human DU145 cells assessed as cell growth at 10 uM after 48 hrs relative to control; settings: DU-145, 48 h, read-out: Activity; procedure, shortened: as §1
UO-31 = assay: Cytotoxicity against human UO31 cells assessed as cell growth at 10 uM after 48 hrs relative to control; settings: UO-31, 48 h, read-out: Activity; procedure, shortened: as §2
MOLT-4 = assay: Cytotoxicity against human MOLT4 cells after 48 hrs; settings: MOLT-4, 48 h
HL-60 = assay: Cytotoxicity against human HL60 cells after 48 hrs; settings: HL-60, 48 h
LOX IMVI = assay: Cytotoxicity against human LOXIMVI cells assessed as cell growth at 10 uM after 48 hrs relative to control; settings: read-out: Activity; procedure, shortened: as §1
ACHN = assay: Cytotoxicity against human ACHN cells assessed as cell growth at 10 uM after 48 hrs relative to control; settings: read-out: Activity; procedure, shortened: as §1
T47D = assay: Cytotoxicity against human T47D cells assessed as cell growth at 10 uM after 48 hrs relative to control; settings: read-out: Activity; procedure, shortened: as §2
786-0 = assay: Cytotoxicity against human 786-0 cells assessed as cell growth at 10 uM after 48 hrs relative to control; settings: 786-0, 48 h, read-out: Activity; procedure, shortened: as §1
OVCAR-4 = assay: Cytotoxicity against human OVCAR4 cells assessed as cell growth at 10 uM after 48 hrs relative to control; settings: OVCAR-4, 48 h, read-out: Activity; procedure, shortened: as §1
SW-620 = assay: Cytotoxicity against human SW620 cells assessed as cell growth at 10 uM after 48 hrs relative to control; settings: SW-620, 48 h, read-out: Activity; procedure, shortened: as §2
HOP-62 = assay: Cytotoxicity against human HOP62 cells assessed as cell growth at 10 uM after 48 hrs relative to control; settings: HOP-62, 48 h, read-out: Activity; procedure, shortened: as §1
SK-OV-3 = assay: Cytotoxicity against human SKOV3 cells assessed as cell growth at 10 uM after 48 hrs relative to control; settings: SK-OV-3, 48 h, read-out: Activity; procedure, shortened: as §1
MDA-MB-435 = assay: Cytotoxicity against human MDA-MB-435 cells assessed as cell growth at 10 uM after 48 hrs relative to control; settings: MDA-MB-435, 48 h, read-out: Activity; procedure, shortened: as §1
MCF7 = assay: Cytotoxicity against human MCF7 cells assessed as cell growth at 10 uM after 48 hrs relative to control; settings: MCF7, 48 h, read-out: Activity; procedure, shortened: as §1
M14 = assay: Cytotoxicity against human M14 cells assessed as cell growth at 10 uM after 48 hrs relative to control; settings: M14, 48 h, read-out: Activity; procedure, shortened: as §1
SF-539 = assay: Cytotoxicity against human SF539 cells assessed as cell growth at 10 uM after 48 hrs relative to control; settings: SF-539, 48 h, read-out: Activity; procedure, shortened: as §1
UACC-62 = assay: Cytotoxicity against human UACC62 cells assessed as cell growth at 10 uM after 48 hrs relative to control; settings: UACC-62, 48 h, read-out: Activity; procedure, shortened: as §2
BT-549 = assay: Cytotoxicity against human BT549 cells assessed as cell growth at 10 uM after 48 hrs relative to control; settings: BT-549, 48 h, read-out: Activity; procedure, shortened: as §1
SK-MEL-28 = assay: Cytotoxicity against human SK-MEL-28 cells assessed as cell growth at 10 uM after 48 hrs relative to control; settings: SK-MEL-28, 48 h, read-out: Activity; procedure, shortened: as §1
HOP-92 = assay: Cytotoxicity against human HOP92 cells assessed as cell growth at 10 uM after 48 hrs relative to control; settings: HOP-92, 48 h, read-out: Activity; procedure, shortened: as §1
RPMI-8226 = assay: Cytotoxicity against human RPMI8226 cells assessed as cell growth at 10 uM after 48 hrs relative to control; settings: RPMI-8226, 48 h, read-out: Activity; procedure, shortened: as §1
SF-268 = assay: Cytotoxicity against human SF268 cells assessed as cell growth at 10 uM after 48 hrs relative to control; settings: SF-268, 48 h, read-out: Activity; procedure, shortened: as §1
SR = assay: Cytotoxicity against human SR cells after 48 hrs
Procedure, shortened: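 Dose-dependent growth inhibition was assessed at the National Cancer Institute against its cancer cell line panel as a follow-up to the 10 micromolar single-dose screen.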

PC-3 = assay: Cytotoxicity against human PC3 cells assessed as cell growth at 10 uM after 48 hrs relative to control; settings: PC-3, 48 h, read-out: Activity; procedure, shortened: as §1
HL-60(TB) = assay: Cytotoxicity against human HL-60(TB) cells assessed as cell growth at 10 uM after 48 hrs relative to control; settings: HL-60, 48 h, read-out: Activity
Procedure, shortened: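 Run at the NCI as a single-dose screen: each compound at 10 micromolar across the 60-cancer-cell-line panel. Growth of each cell line in compound-containing media was expressed relative to negative-control cultures.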

NCI-H226 = assay: Cytotoxicity against human NCI-H226 cells assessed as cell growth at 10 uM after 48 hrs relative to control; settings: NCI-H226, 48 h, read-out: Activity; procedure, shortened: as §1
A549 = assay: Cytotoxicity against human A549 cells assessed as cell growth at 10 uM after 48 hrs relative to control; settings: A549, 48 h, read-out: Activity; procedure, shortened: as §1
NCI-H522 = assay: Cytotoxicity against human NCI-H522 cells assessed as cell growth at 10 uM after 48 hrs relative to control; settings: NCI-H522, 48 h, read-out: Activity; procedure, shortened: as §1

COC(=O)[C@@H](NC(=O)N[C@H](C(=O)N[C@H]1CCCCNC(=O)/C=C/[C@H](C(C)C)NC1=O)C(C)C)C(C)C
growth at 10 µM (NCI-H460): 28.9% | growth at 10 µM (CAKI-1): 103% | growth at 10 µM (NCI/ADR-RES): 100% | growth at 10 µM [1]: 4.52% | growth at 10 µM (OVCAR-5): 58.4% | growth at 10 µM (MDA-MB-231): 24.4% | growth at 10 µM (CCRF-CEM): 15.1% | growth at 10 µM (HT-29): 11.7% | growth at 10 µM (SN12C): 15.8% | growth at 10 µM (DU-145): 42% | growth at 10 µM (UO-31): 82.2% | GI50 (MOLT-4): 4.73 µM | GI50 (HL-60): 5.41 µM | growth at 10 µM (LOX IMVI): -24.1% | growth at 10 µM (ACHN): 96.4% | growth at 10 µM (T47D): -31.7% | growth at 10 µM (786-0): 83.3% | growth at 10 µM (OVCAR-4): 6.22% | growth at 10 µM (SW-620): 30.3% | growth at 10 µM (HOP-62): 22.9% | growth at 10 µM (SK-OV-3): 47.5% | growth at 10 µM (MDA-MB-435): -55.5% | growth at 10 µM (MCF7): 42.8% | growth at 10 µM (M14): 64.5% | growth at 10 µM (SF-539): -19.4% | growth at 10 µM (UACC-62): 13.3% | growth at 10 µM (BT-549): 5.44% | growth at 10 µM (SK-MEL-28): 30.2% | growth at 10 µM (HOP-92): -8.79% | growth at 10 µM (RPMI-8226): 15.2% | growth at 10 µM (SF-268): -20.1% | GI50 (SR): 5.13 µM | growth at 10 µM (PC-3): 62% | growth at 10 µM (HL-60(TB)): 27.2% | growth at 10 µM (NCI-H226): -24% | growth at 10 µM (A549): 42.1%

COC(=O)[C@@H](NC(=O)N[C@H](C(=O)N[C@H]1CCCCNC(=O)/C=C/[C@H](Cc2c[nH]c3ccccc23)NC1=O)C(C)C)C(C)C
growth at 10 µM (NCI-H460): 45.5% | growth at 10 µM (CAKI-1): 98.8% | growth at 10 µM (NCI/ADR-RES): 98.4% | growth at 10 µM [1]: 9.21% | growth at 10 µM (OVCAR-5): 61.1% | growth at 10 µM (MDA-MB-231): 39% | growth at 10 µM (CCRF-CEM): 15.8% | growth at 10 µM (HT-29): 3.42% | growth at 10 µM (SN12C): 2.96% | growth at 10 µM (DU-145): 52% | growth at 10 µM (UO-31): 94.3% | growth at 10 µM (LOX IMVI): 25.1% | growth at 10 µM (ACHN): 90.8% | growth at 10 µM (T47D): -9.26% | growth at 10 µM (786-0): 83.9% | growth at 10 µM (OVCAR-4): 2.98% | growth at 10 µM (SW-620): 58.3% | growth at 10 µM (HOP-62): 95% | growth at 10 µM (SK-OV-3): 15.4% | growth at 10 µM (MDA-MB-435): -81.5% | growth at 10 µM (MCF7): 48.5% | growth at 10 µM (M14): 86.7% | growth at 10 µM (SF-539): -14.4% | growth at 10 µM (UACC-62): 60.7% | growth at 10 µM (BT-549): 8.05% | growth at 10 µM (SK-MEL-28): 41.9% | growth at 10 µM (HOP-92): 18% | growth at 10 µM (RPMI-8226): 19% | growth at 10 µM (SF-268): 9.42% | growth at 10 µM (PC-3): 76.3% | growth at 10 µM (HL-60(TB)): 17.6% | growth at 10 µM (NCI-H226): 15.1% | growth at 10 µM (NCI-H522): -17.8% | growth at 10 µM (A549): 77.5%

COC(=O)[C@@H](NC(=O)N[C@@H](Cc1ccccc1)C(=O)N[C@H]1CCCCNC(=O)/C=C/[C@H](C(C)C)NC1=O)C(C)C
growth at 10 µM (NCI-H460): 59.6% | growth at 10 µM (CAKI-1): 98.3% | growth at 10 µM (NCI/ADR-RES): 105% | growth at 10 µM [1]: 40.9% | growth at 10 µM (OVCAR-5): 104% | growth at 10 µM (MDA-MB-231): 60.8% | growth at 10 µM (CCRF-CEM): 55.1% | growth at 10 µM (HT-29): 31.1% | growth at 10 µM (SN12C): 75.6% | growth at 10 µM (DU-145): 53.1% | growth at 10 µM (UO-31): 94.7% | growth at 10 µM (LOX IMVI): 15.2% | growth at 10 µM (ACHN): 102% | growth at 10 µM (T47D): -3.59% | growth at 10 µM (786-0): 97.5% | growth at 10 µM (OVCAR-4): 56.6% | growth at 10 µM (SW-620): 38.5% | growth at 10 µM (HOP-62): 84.4% | growth at 10 µM (SK-OV-3): 101% | growth at 10 µM (MDA-MB-435): -59.9% | growth at 10 µM (MCF7): 43.8% | growth at 10 µM (M14): 86.6% | growth at 10 µM (SF-539): 5.04% | growth at 10 µM (UACC-62): 29% | growth at 10 µM (BT-549): 29.6% | growth at 10 µM (SK-MEL-28): 52.1% | growth at 10 µM (HOP-92): 18.9% | growth at 10 µM (RPMI-8226): 23.1% | growth at 10 µM (SF-268): 30% | growth at 10 µM (PC-3): 75% | growth at 10 µM (HL-60(TB)): 62.5% | growth at 10 µM (NCI-H226): 54.7% | growth at 10 µM (NCI-H522): -43.8% | growth at 10 µM (A549): 77.4%
